Data as given in ChEMBL document CHEMBL3297688, “New orally active dual enkephalinase inhibitors (DENKIs) for central and peripheral pain treatment” (J Med Chem, 2014).
Activity calls are given as the source filed them.

Key:
Mus musculus [1] = experiment: Antinociceptive activity in OF1 mouse acute central pain model at 20 mg/kg, iv after 10 mins by hot plate test relative to vehicle-treated control; format: functional
How it was run: (§1)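 Male OF1 mice, iv dosing in water/mannitol (50 mg/mL) vehicle. Hot plate at 52 ± 1 °C read 10 min post-injection. Jump latency with a 240 s cutoff, expressed as % MPE. n = 10 per group. ANOVA with Newman–Keuls or Bonferroni tests versus vehicle.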

Mus musculus [2] = experiment: Antinociceptive activity in OF1 mouse acute central pain model at 150 mg/kg, po administered with EtOH/PEG400/water after 40 mins by hot plate test relative to vehicle-treated control; format: functional
How it was run: (§2)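 Oral gavage in male OF1 mice, vehicle EtOH/PEG400/H2O (10/40/50); 150 mg/kg for single-dose lines. Hot plate (52 ± 1 °C) jump latency read at 20, 40 and 60 min, 240 s cutoff, % MPE. […] ANOVA + Newman–Keuls or Bonferroni.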

Mus musculus [3] = experiment: Antinociceptive activity in OF1 mouse acute central pain model at 150 mg/kg, po administered with EtOH/PEG400/water after 20 mins by hot plate test relative to vehicle-treated control; format: functional; how it was run: as §2
Mus musculus [4] = experiment: Antinociceptive activity in OF1 mouse acute central pain model at 150 mg/kg, po administered with EtOH/PEG400/water after 60 mins by hot plate test relative to vehicle-treated control; format: functional; how it was run: as §2
Mus musculus [5] = experiment: Antinociceptive activity in iv dosed CD1 mouse administered with EtOH/cremophor/water after 10 mins by hot plate test; format: functional
Mus musculus [6] = experiment: Antinociceptive activity in po dosed CD1 mouse after 45 mins by hot plate test; format: functional; settings: 0.75 h
Mus musculus [7] = experiment: Activity in OF1 mouse acute central pain model at 150 mg/kg, po administered as single dose by hot plate test; format: functional, organism-based; set-up: dose 150 mg/kg
How it was run: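 Hot plate at 52 ± 1 °C, male OF1 mice. Single oral dose of 150 mg/kg. Jump latency recorded with a 240 s cutoff and converted to % MPE against control latency.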

Mus musculus [8] = experiment: Activity in OF1 mouse acute central pain model at 10 mg/kg, iv administered as single dose by hot plate test; format: functional, organism-based; set-up: dose 10 mg/kg
Mus musculus [9] = experiment: Antinociceptive activity in OF1 mouse persistent pain model assessed as reduction of formalin-induced paw licking at 50 mg/kg, po administered with EtOH/methyl cellulose in water 30 mins prior to formalin challenge measured after 1 to 5 mins relative to vehicle-treated control; format: functional; set-up: scale not given: the % may be the effect or the level left
How it was run: (§3)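 Male OF1 mice gavaged with 50 mg/kg in ethanol/methylcellulose 0.5% in water (1.5/98.5), 30 or 90 min before a plantar sc injection of 5% formalin (20 μL in saline). Licking time recorded over 0–5 min (early phase). n = 5–7 per group. ANOVA + Bonferroni versus vehicle.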

Mus musculus [10] = experiment: Antinociceptive activity in OF1 mouse persistent pain model assessed as reduction of formalin-induced paw licking at 50 mg/kg, po administered with EtOH/methyl cellulose in water 90 mins prior to formalin challenge measured after 1 to 5 mins relative to vehicle-treated control; format: functional; set-up: scale not given: the % may be the effect or the level left; how it was run: as §3
Mus musculus [11] = experiment: Antinociceptive activity in OF1 mouse acute central pain model at 10 mg/kg, iv administered with EtOH/Tween80/water after 10 mins by hot plate test relative to vehicle-treated control; format: functional
How it was run: (§4)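 Male OF1 mice dosed iv in ethanol/Tween80/water (1/1/8). Jump latency on a 52 ± 1 °C hot plate (240 s cutoff) read 10 min after injection, expressed as mean % MPE ± SEM. n = 18–21 per group for dose–response, n = 8 for 10 mg/kg comparisons. ED50 taken from dose–response. ANOVA + Bonferroni.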

Mus musculus [12] = experiment: Antinociceptive activity in OF1 mouse acute central pain model at 40 mg/kg, iv after 10 mins by hot plate test relative to vehicle-treated control; format: functional; how it was run: as §1
Mus musculus [13] = experiment: Antinociceptive activity in OF1 mouse acute central pain model at 60 mg/kg, iv after 10 mins by hot plate test relative to vehicle-treated control; format: functional; how it was run: as §1
Mus musculus [14] = experiment: Antinociceptive activity in OF1 mouse acute central pain model assessed as time duration of action at 150 mg/kg, po administered with EtOH/PEG400/water after 20 to 60 mins by hot plate test relative to vehicle-treated control; format: functional; how it was run: as §2
Mus musculus [15] = experiment: Antinociceptive activity in OF1 mouse acute central pain model assessed as time duration of action at 40 mg/kg, iv administered with water/mannitol after 10 mins by hot plate test relative to vehicle-treated control; format: functional
Mus musculus [16] = experiment: Antinociceptive activity in OF1 mouse acute central pain model at 10 mg/kg, iv after 10 mins by hot plate test relative to vehicle-treated control; format: functional
Rattus norvegicus [17] = experiment: Antinociceptive activity in iv dosed Sprague-Dawley rat acute centrospinal nociception model administered with EtOH/Tween80/water after 10 to 20 mins by tail flick test relative to vehicle-treated control; format: functional, organism-based; settings: TDE = time-dependent effect
Mus musculus [18] = experiment: Antiallodynic activity in OF1 mouse neuropathic pain model assessed as increase in partial sciatic nerve ligation-induced reduction of threshold for paw withdrawal at 25 mg/kg, po after 20 mins by von frey test relative to vehicle-treated control; format: functional; set-up: scale not given: the % may be the effect or the level left
How it was run: (§5)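 Partial ligation of 33–50% of the sciatic nerve in male OF1 mice; sham mice operated without ligation. Tested days 10–20 post-surgery, before and 20 min after 25 mg/kg po. Mechanical threshold by von Frey filaments; thermal latency by plantar test (8–10 s baseline, 20 s cutoff, mean of three trials at 5 min intervals). Ipsilateral and contralateral paws tested. n = 6–9 per group.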

Mus musculus [19] = experiment: Antinociceptive activity in OF1 mouse acute central pain model assessed as jump latency at 10 mg/kg, iv after 10 mins by hot plate test relative to vehicle-treated control in presence of naloxone; format: functional, organism-based; set-up: dose 10 mg/kg
How it was run: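 Naloxone 0.5 mg/kg given sc before the test compound (10 mg/kg iv) in male OF1 mice. Hot plate (52 ± 1 °C) jump latency measured, 240 s cutoff. n = 7–10 per group. ANOVA followed by Bonferroni versus vehicle and versus drug alone.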

Rattus norvegicus [20] = experiment: Prodrug activation in rat plasma at 200 mg, po after 30 mins by LC/MS/MS analysis; settings: 0.5 h
Rattus norvegicus [21] = experiment: Antinociceptive activity in Sprague-Dawley rat acute centrospinal nociception model at 100 mg/kg, po after 20 mins by tail flick test relative to vehicle-treated control; format: functional
Mus musculus [22] = experiment: Antihyperalgesic activity in OF1 mouse neuropathic pain model assessed as increase in partial sciatic nerve ligation-induced reduction in thermal threshold at 25 mg/kg, po by plantar test relative to vehicle-treated control; format: functional, organism-based; set-up: dose 25 mg/kg; how it was run: as §5
Mus musculus [23] = experiment: Antinociceptive activity in iv dosed OF1 mouse acute central pain model assessed as jump latency administered with EtOH/Tween80/water after 10 mins by hot plate test relative to vehicle-treated control; format: functional; how it was run: as §4
Mus musculus [24] = experiment: Antinociceptive activity in iv dosed OF1 mouse acute central pain model assessed as jump latency administered with water/mannitol after 10 mins by hot plate test relative to vehicle-treated control; format: functional; how it was run: as §1
Rattus norvegicus [25] = experiment: Antinociceptive activity in Sprague-Dawley rat acute centrospinal nociception model at 20 mg/kg, iv administered with EtOH/Tween80/water after 10 mins by tail flick test relative to vehicle-treated control
Mus musculus [26] = experiment: Antinociceptive activity in po dosed OF1 mouse acute central pain model administered with EtOH/PEG400/water after 20 mins by hot plate test relative to vehicle-treated control; format: functional; how it was run: as §2

`CSCC[C@H](N)CSSCC(Cc1ccsc1)C(=O)N[C@@H](C)C(=O)OC[C@H]1O[C@@H](O)[C@H](O)[C@@H](O)[C@@H]1O` (stereo partly drawn) showed an Activity (Mus musculus [1]) of 10%.
With `CCC(=O)OC(OC(=O)CNC(=O)[C@@H](CSSC[C@@H](N)CCSC)Cc1ccccc1)C1CCCCC1` (stereo partly drawn) the Activity (Mus musculus [2]) was 10%, the Activity (Mus musculus [3]) was 8% and the Activity (Mus musculus [4]) was 12%.
For `CSCC[C@H](N)CSSCC(Cc1ccsc1)C(=O)N[C@@H](C)C(=O)OC[C@H](COC(C)=O)OC(C)=O` (stereo partly drawn), the Activity (Mus musculus [1]) was 29%.
For `CSCC[C@H](N)CSSCC(Cc1ccsc1)C(=O)N[C@@H](C)C(=O)OC(CO)CO` (stereo partly drawn), the Activity (Mus musculus [1]) was 22%.
In the case of `CSCC[C@H](N)CSSC[C@@H](Cc1ccccc1)C(=O)N[C@@H](C)C(=O)OCc1ccccc1`, the ED50 (Mus musculus [5]) was 3 mg/kg and the ED50 (Mus musculus [6]) was 410 mg/kg.
For `CSCC[C@H](N)CSSCC(Cc1ccsc1)C(=O)N[C@@H](C)C(=O)O` (stereo partly drawn), the Activity (Mus musculus [7]) was “inactive” and the Activity (Mus musculus [8]) was “inactive”.
`CSCC[C@H](N)CSSC[C@@H](Cc1ccccc1)C(=O)NCC(=O)O` was tested, and the Activity (Mus musculus [7]) was “inactive” and the Activity (Mus musculus [8]) was “inactive”.
`CCOC(=O)OC(C)OC(=O)CNC(=O)[C@@H](CSSC[C@@H](N)CC[S+](C)[O-])Cc1ccccc1.O=CO` (stereo partly drawn) showed an Activity (Mus musculus [9]) of 54%, an Activity (Mus musculus [10]) of 41% and an Activity (Mus musculus [11]) of 30%.
Work on `CCC(=O)OC(OC(=O)CNC(=O)[C@@H](CSSC[C@@H](N)CCSC)Cc1ccccc1)C(C)C` (stereo partly drawn) yielded an Activity (Mus musculus [2]) of 24%, an Activity (Mus musculus [3]) of 32% and an Activity (Mus musculus [4]) of 8%.
For `CCOC(=O)OC(C)OC(=O)[C@@H](NC(=O)[C@@H](CSSC[C@@H](N)CCSC)Cc1ccccc1)C(C)O` (stereo partly drawn), the Activity (Mus musculus [12]) was 61%, the Activity (Mus musculus [13]) was 84% and the Activity (Mus musculus [1]) was 29%.
`CCOC(=O)OC(C)OC(=O)[C@H](C)NC(=O)C(CSSC[C@@H](N)CCSC)Cc1ccsc1` (stereo partly drawn) was tested, and the Activity (Mus musculus [1]) was 44%.
With `CCOC(=O)OC(OC(=O)CNC(=O)[C@@H](CSSC[C@@H](N)CCSC)Cc1ccccc1)C(C)C` (stereo partly drawn) the Activity (Mus musculus [2]) was 18%, the Activity (Mus musculus [3]) was 46% and the Activity (Mus musculus [4]) was 0%.
`CSCC[C@H](N)CSSCC(Cc1ccsc1)C(=O)N[C@@H](C)C(=O)OCCS(C)(=O)=O` (stereo partly drawn) gave an Activity (Mus musculus [1]) of 22%.
With `CCOC(=O)OC(OC(=O)CNC(=O)[C@@H](CSSC[C@@H](N)CCSC)Cc1ccccc1)C1CCCCC1` (stereo partly drawn) the Activity (Mus musculus [2]) was 3%, the Activity (Mus musculus [3]) was 17% and the Activity (Mus musculus [4]) was 8%.
In the case of `CCOC(=O)COC(=O)[C@H](C)NC(=O)C(CSSC[C@@H](N)CCSC)Cc1ccsc1` (stereo partly drawn), the Activity (Mus musculus [1]) was 32%.
With `CCOC(=O)OC(C)OC(=O)CNC(=O)[C@@H](CSSC[C@@H](N)CCSC)Cc1ccccc1.O=CO` (stereo partly drawn) the Activity (Mus musculus [9]) was 41%, the Time (Mus musculus [14]) was under 1 h and the Activity (Mus musculus [2]) was 28%. For the same compound, the Time (Mus musculus [15]) was under 40 min, the Activity (Mus musculus [16]) was 35% and the Activity (Rattus norvegicus [17]) was “tde”. It also gave an Activity (Mus musculus [10]) of 41%, an Activity (Mus musculus [18]) of 51% and an Activity (Mus musculus [3]) of 58%. The Activity (Mus musculus [12]) was 97%, the Activity (Mus musculus [1]) was 58% and the Activity (Mus musculus [19]) was “inactive”. For the same compound, the Drug metabolism (Rattus norvegicus [20]) was 98%, the Activity (Rattus norvegicus [21]) was 10% and the Activity (Mus musculus [22]) was “Active”. For the same compound, the Activity (Mus musculus [23]) was “Dose-dependent effect”, the ED50 (Mus musculus [23]) was 4.5 mg/kg and the Activity (Mus musculus [4]) was 7%. For the same compound, the Activity (Mus musculus [24]) was “Dose-dependent effect”, the ED50 (Mus musculus [24]) was 16 mg/kg and the Activity (Mus musculus [11]) was 78%. It also gave an Emax at 20 mg/kg (Rattus norvegicus [25]) of 40% and an ED50 (Mus musculus [26]) of 133 mg/kg.
`C[S+]([O-])CC[C@H](N)CSSC[C@@H](Cc1ccccc1)C(=O)NCC(=O)O` (stereo partly drawn) was tested, and the Activity (Mus musculus [7]) was “inactive” and the Activity (Mus musculus [8]) was “inactive”.
For `CSCC[C@H](N)CSSC[C@@H](Cc1ccccc1)C(=O)N[C@H](C(=O)O)[C@@H](C)O`, the Activity (Mus musculus [7]) was “inactive” and the Activity (Mus musculus [8]) was “inactive”.
Work on `CSCC[C@H](N)CSSCC(Cc1ccsc1)C(=O)N[C@@H](C)C(=O)OC(COC(C)=O)COC(C)=O` (stereo partly drawn) yielded an Activity (Mus musculus [1]) of 40%.
